Experimental data from ChEMBL document CHEMBL3745671, “Discovery of N-[5-(6-Chloro-3-cyano-1-methyl-1H-indol-2-yl)-pyridin-3-ylmethyl]-ethanesulfonamide, a Cortisol-Sparing CYP11B2 Inhibitor that Lowers Aldosterone in Human Subjects” (J Med Chem, 2015).

Columns and labels:
[1] = Oral bioavailability in continuous angiotensin 2 infusion Sprague-Dawley rat model at 3 mg/kg; format: ADME, organism-based; details: in vivo
Method in brief: (§1)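 Male Sprague Dawley rats, 200–300 g. IV: 0.3 mg/1 mL/kg (free base) slow injection via jugular vein, n=2. Oral gavage at 1 mg/5 mL/kg or 3 mg/5 mL/kg in solution, n=3. Jugular catheter blood at 5 min (iv only), 0.25–8 h into EDTA; plasma after protein precipitation with acetonitrile containing internal standard, HPLC-MS; noncompartmental parameters.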

[2] = Cmax in healthy human at 200 mg/kg, po bid; format: ADME, organism-based; set-up: dose 200 mg/kg, route oral; details: in vivo
Method in brief: (§2)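 Double-blind, randomized, placebo-controlled study in healthy male and female volunteers aged 18-63 on a restricted sodium/potassium diet. Oral bid doses of 30, 60, 100 or 200 mg, drug:placebo 5:2. N per dose 10–17. AUCtau, Cmax and median Tmax reported; dose-normalized values are AUCtau/dose and Cmax/dose.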

[3] = test system: Homo sapiens; assay: Decrease in plasma aldosterone level in human at 200 mg/kg, po bid measured over 24 hrs; format: functional; details: in the assay text read “200 mg” for “200 mg/kg”
Method in brief: (§3)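 Healthy male and female volunteers, 18-63 years, restricted sodium/potassium diet; double-blind randomized placebo-controlled, oral 30, 60, 100 or 200 mg bid (drug:placebo 5:2).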

[4] = test system: Homo sapiens; assay: Decrease in urinary aldosterone excretion in po dosed human administered as bid measured over 24 hrs; format: functional, organism-based; details: Urine; method in brief: as §3
[5] = test system: Homo sapiens; assay: Decrease in urinary aldosterone excretion in human at 200 mg/kg, po bid measured over 24 hrs; format: functional, Urine; details: in the assay text read “200 mg” for “200 mg/kg”; method in brief: as §3
[6] = Inhibition of CYP11B2 in cynomolgus monkey adrenal homogenates assessed as inhibition of aldosterone secretion; format: tissue-based, Macaca fascicularis
Method in brief: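 Cynomolgus monkey adrenal homogenates, with 11-DOC as substrate; aldosterone secretion inhibition determined as IC50.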

[7] = test system: Homo sapiens; assay: Dose normalized Cmax in healthy human at 200 mg/kg, po bid; format: ADME, organism-based; details: in vivo; method in brief: as §2
[8] = test system: Homo sapiens; assay: Dose normalized AUCtau in healthy human at 200 mg/kg, po bid; format: ADME, organism-based; details: in vivo; method in brief: as §2
[9] = Tmax in healthy human at 200 mg/kg, po bid; format: ADME, organism-based; details: in vivo; method in brief: as §2
[10] = test system: Homo sapiens; assay: Dose normalized Cmax in healthy human at 60 mg/kg, po bid; format: ADME, organism-based; details: in vivo; method in brief: as §2
[11] = Tmax in healthy human at 60 mg/kg, po bid; format: ADME, organism-based; details: in vivo; method in brief: as §2
[12] = test system: Homo sapiens; assay: Decrease in plasma aldosterone level in po dosed human administered as bid measured over 24 hrs; format: functional, organism-based; method in brief: as §3
[13] = Equilibrium solubility of the compound in buffer at pH 6.8; format: physicochemical
Method in brief: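 Equilibrium solubility measured in buffer at pH 6.8.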

[14] = Cmax in healthy human at 30 mg/kg, po bid; format: ADME, organism-based; set-up: dose 30 mg/kg, route oral; details: in vivo; method in brief: as §2
[15] = test system: Homo sapiens; assay: Dose normalized Cmax in healthy human at 30 mg/kg, po bid; format: ADME, organism-based; details: in vivo; method in brief: as §2
[16] = Half life in rat liver microsomes after 30 mins by LC/MS/MS analysis; format: ADME
[17] = test system: Homo sapiens; assay: Dose normalized Cmax in healthy human at 100 mg/kg, po bid; format: ADME, organism-based; details: in vivo; method in brief: as §2
[18] = Tmax in healthy human at 30 mg/kg, po bid; format: ADME, organism-based; details: in vivo; method in brief: as §2
[19] = test system: Homo sapiens; assay: Toxicity in human assessed as increase in urinary 11-deoxycortisol level at 30 to 200 mg/kg, po bid measured over 24 hrs; format: organism-based, Urine; details: in vivo, in the assay text read “30 to 200 mg” for “30 to 200 mg/kg”; method in brief: as §3
[20] = test system: Plasma; assay: Drug uptake in plasma of chair-trained chronically cannulated cynomolgus monkey model at 0.03 to 3 mg/kg, po compound administered followed by ACTH challenge for 3 hrs measured at 24 hrs by LC/MS/MS analysis; format: ADME, organism-based, Macaca fascicularis; details: in vivo
Method in brief: (§4)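 Conscious chair-trained, chronically cannulated male cynomolgus monkeys; vascular access port via Huber needle. Baseline blood (heparin) before dosing; methylcellulose suspension po at 0.03, 0.1, 0.3 or 3 mg/kg (n=3/dose) or vehicle (n=6, same animals). ACTH(1–24) 3000 ng/kg iv 3 h post-dose; sampling 0.125–1 h post-ACTH, up to 8 h, and 23.5 and 24 h. Aldosterone and cortisol by RIA; drug by LC/MS/MS (LLOQ 0.26 nmol/L, lower values set to zero).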

[21] = target: T1, CYP19 (aromatase) (Homo sapiens, UniProt P11511); assay: Inhibition of human CYP19 at 10 uM preincubated for 10 mins with NADPH followed by protein addition measured after 90 mins by fluorometric analysis
T1 sequence (P11511 whole entry): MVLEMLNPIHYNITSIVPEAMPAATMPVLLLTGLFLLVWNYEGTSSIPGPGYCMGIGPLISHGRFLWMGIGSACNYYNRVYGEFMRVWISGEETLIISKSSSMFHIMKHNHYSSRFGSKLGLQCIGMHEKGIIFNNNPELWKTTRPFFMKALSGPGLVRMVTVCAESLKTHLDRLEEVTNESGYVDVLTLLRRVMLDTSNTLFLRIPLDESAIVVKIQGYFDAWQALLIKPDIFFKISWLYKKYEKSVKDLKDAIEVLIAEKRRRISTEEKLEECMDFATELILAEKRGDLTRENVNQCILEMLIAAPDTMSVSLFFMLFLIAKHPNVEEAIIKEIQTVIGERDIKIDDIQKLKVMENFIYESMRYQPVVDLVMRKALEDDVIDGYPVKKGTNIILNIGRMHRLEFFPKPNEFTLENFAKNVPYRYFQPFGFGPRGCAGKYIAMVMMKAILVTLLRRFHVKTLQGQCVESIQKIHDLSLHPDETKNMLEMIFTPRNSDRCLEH

[22] = test system: Homo sapiens; assay: Dose normalized AUCtau in healthy human at 30 mg/kg, po bid; format: ADME, organism-based; details: in vivo; method in brief: as §2
[23] = AUC (0 to 24 hrs) in continuous angiotensin 2 infusion Sprague-Dawley rat model at 3 mg/kg, po; format: ADME, organism-based; set-up: time < 24 hr, dose 3 mg/kg, route oral; details: in vivo; method in brief: as §1
[24] = test system: Homo sapiens; assay: Dose normalized AUCtau in healthy human at 60 mg/kg, po bid; format: ADME, organism-based; details: in vivo; method in brief: as §2
[25] = test system: Plasma; assay: Drug uptake in plasma of po dosed chair-trained chronically cannulated cynomolgus monkey model compound administered followed by ACTH challenge for 3 hrs measured up to 8 hrs post challenge by LC/MS/MS analysis; format: ADME, organism-based, Macaca fascicularis; details: in vivo; method in brief: as §4
[26] = target: T2, Cytochrome P450 11B2, mitochondrial (Rattus norvegicus, UniProt P30099); assay: Inhibition of recombinant rat CYP11B2 using 11-deoxycorticosterone as substrate after 2 hrs by scintillation proximity assay
T2 sequence (P30099 whole entry): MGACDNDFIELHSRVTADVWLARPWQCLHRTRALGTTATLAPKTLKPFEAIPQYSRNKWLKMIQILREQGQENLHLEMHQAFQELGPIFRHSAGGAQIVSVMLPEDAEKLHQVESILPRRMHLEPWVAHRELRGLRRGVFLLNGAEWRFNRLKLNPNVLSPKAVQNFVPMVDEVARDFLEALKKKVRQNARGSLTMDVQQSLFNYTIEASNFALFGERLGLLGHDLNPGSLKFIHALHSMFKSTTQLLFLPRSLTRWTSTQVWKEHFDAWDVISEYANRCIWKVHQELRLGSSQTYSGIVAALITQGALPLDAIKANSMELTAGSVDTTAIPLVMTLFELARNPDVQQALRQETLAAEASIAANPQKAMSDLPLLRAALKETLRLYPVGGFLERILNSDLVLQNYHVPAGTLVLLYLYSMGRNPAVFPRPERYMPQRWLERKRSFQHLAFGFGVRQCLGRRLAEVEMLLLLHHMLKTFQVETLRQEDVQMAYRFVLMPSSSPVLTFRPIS

- bioavailability [1]: 84%
- Cmax [2]: 306 ng/mL
- IC50 [6]: 0.01 µM
- Cmax/dose [7]: 1.5 ng/mL
- AUC/dose [8]: 10.9 ng·h/mL/mg
- Tmax [9]: 4 h
- Cmax/dose [10]: 2.8 ng/mL
- Tmax [11]: 3 h
- solubility thermodynamic [13]: < 5 µM
- Cmax [14]: 117 ng/mL
- Cmax/dose [15]: 3.9 ng/mL
- half-life [16]: 0.467 h
- Cmax/dose [17]: 1.7 ng/mL
- Tmax [18]: 4 h
- Drug uptake [20]: Active
- inhibition at 1.5 h, 10 µM [21]: 82%
- AUC/dose [22]: 25.6 ng·h/mL/mg
- AUC(0-t) at 24 h [23]: 5.79 µM·h
- AUC/dose [24]: 17.1 ng·h/mL/mg
- Drug uptake [25]: Dose-dependent effect
- IC50 [26]: 27.4 µM
SMILES: CCS(=O)(=O)NCc1cncc(-c2c(C#N)c3ccc(Cl)cc3n2C)c1
- %max [3]: 70%
- Activity [4]: Dose-dependent effect
- %max [5]: 70%
- Activity [12]: Dose-dependent effect
- Activity [19]: Non-toxic
